Key:
[1] = target: Dipeptidyl peptidase 4 (Rattus norvegicus) (UniProt P14740); test: Ex vivo percent inhibition of Dipeptidyl peptidase IV in rat plasma after 30 min at 4 umol/kg peroral dose; format: functional, cell-free
[2] = target: Dipeptidyl peptidase 4 (Rattus norvegicus) (UniProt P14740); test: Ex vivo percent inhibition of Dipeptidyl peptidase IV in rat plasma after 4 hr at 4 umol/kg peroral dose; format: functional, cell-free
[3] = target: Dipeptidyl peptidase 4 (Rattus norvegicus) (UniProt P14740); test: Ex vivo Dipeptidyl peptidase IV inhibition in rat plasma after 4 hr 4 umol/kg peroral dose; format: functional, cell-free
[4] = target: Dipeptidyl peptidase 4 (Rattus norvegicus) (UniProt P14740); test: Effective dose for inhibition of Dipeptidyl peptidase IV in prediabetic rat model after 4 hr; format: functional; conditions: in the assay text read “fasted normal Sprague-Dawley rat” for “prediabetic rat model”
In short: (§1)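 Fasted normal male Sprague-Dawley rats given oral doses; plasma (EDTA) taken 0.5, 2, 4 or 6 h postdose and DPP-IV activity read with fluorogenic Ala-Pro-AFC (0.1 mM, 50 mM Hepes/140 mM NaCl, ex 360/em 530 nm, initial 20 min rate). ED50 = 50% inhibitory dose from percent inhibition vs dose plot at each time point.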

[5] = Half life in rat; format: ADME; conditions: in vivo
In short: (§2)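 Fasted adult male Sprague-Dawley rats (250–300 g), jugular-cannulated, given 10 mg/kg in water as iv bolus or oral gavage (n = 2 per route); serial heparinized blood to 12 h, plasma acetonitrile-precipitated and quantified by LC/MS. AUC by trapezoidal (oral) or log-linear (iv) integration; F = mean oral AUC / mean iv AUC.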

[6] = target: Dipeptidyl peptidase 4 (Rattus norvegicus) (UniProt P14740); test: Effective dose for inhibition of Dipeptidyl peptidase IV in prediabetic rat model after 2 hr; format: functional; conditions: in the assay text read “fasted normal Sprague-Dawley rat” for “prediabetic rat model”; in short: as §1
[7] = target: Dipeptidyl peptidase 4 (Rattus norvegicus) (UniProt P14740); test: Effective dose for inhibition of Dipeptidyl peptidase IV in prediabetic rat model after 0.5 hr; format: functional; conditions: in the assay text read “fasted normal Sprague-Dawley rat model” for “prediabetic rat model”; in short: as §1
[8] = Oral bioavailability in rat; format: ADME, organism-based; conditions: in vivo; in short: as §2
[9] = target: Dipeptidyl peptidase 4 (Rattus norvegicus) (UniProt P14740); test: Effective dose for inhibition of Dipeptidyl peptidase IV in prediabetic rat model after 6 hr; format: functional; in short: as §1
Dipeptidyl peptidase 4 = Dipeptidyl peptidase 4 (Homo sapiens, UniProt P27487); test: In vitro inhibition constant against human Dipeptidyl peptidase IV
In short: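 Recombinant human DPP-IV expressed in CHO-DG44 cells, purified by anion exchange, gel filtration and MonoQ. […] IC50 from Hill fit (Morrison where needed), converted to Ki assuming competitive inhibition; mean ± SEM, ≥ triplicate.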

Cytochrome P450 3A4 = Cytochrome P450 3A4 (Homo sapiens, UniProt P08684); test: Inhibitory concentration against Cytochrome 450 3A4; format: ADME
Cytochrome P450 3A4, sequence (P08684 whole entry): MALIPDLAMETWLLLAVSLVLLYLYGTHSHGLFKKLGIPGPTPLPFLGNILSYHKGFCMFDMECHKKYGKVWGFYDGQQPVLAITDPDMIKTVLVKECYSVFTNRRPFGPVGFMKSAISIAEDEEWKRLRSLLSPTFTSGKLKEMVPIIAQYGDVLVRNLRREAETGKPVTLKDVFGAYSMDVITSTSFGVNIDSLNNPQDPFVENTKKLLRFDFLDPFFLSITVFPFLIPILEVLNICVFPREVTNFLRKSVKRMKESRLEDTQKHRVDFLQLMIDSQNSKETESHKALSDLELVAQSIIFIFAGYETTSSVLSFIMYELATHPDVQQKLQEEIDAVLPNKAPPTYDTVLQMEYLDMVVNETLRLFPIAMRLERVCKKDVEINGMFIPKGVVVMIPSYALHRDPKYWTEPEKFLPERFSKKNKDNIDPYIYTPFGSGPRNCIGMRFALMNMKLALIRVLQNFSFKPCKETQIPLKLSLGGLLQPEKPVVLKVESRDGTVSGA

Dipeptidyl peptidase 4 (Rattus norvegicus), sequence (P14740 whole entry, looked up): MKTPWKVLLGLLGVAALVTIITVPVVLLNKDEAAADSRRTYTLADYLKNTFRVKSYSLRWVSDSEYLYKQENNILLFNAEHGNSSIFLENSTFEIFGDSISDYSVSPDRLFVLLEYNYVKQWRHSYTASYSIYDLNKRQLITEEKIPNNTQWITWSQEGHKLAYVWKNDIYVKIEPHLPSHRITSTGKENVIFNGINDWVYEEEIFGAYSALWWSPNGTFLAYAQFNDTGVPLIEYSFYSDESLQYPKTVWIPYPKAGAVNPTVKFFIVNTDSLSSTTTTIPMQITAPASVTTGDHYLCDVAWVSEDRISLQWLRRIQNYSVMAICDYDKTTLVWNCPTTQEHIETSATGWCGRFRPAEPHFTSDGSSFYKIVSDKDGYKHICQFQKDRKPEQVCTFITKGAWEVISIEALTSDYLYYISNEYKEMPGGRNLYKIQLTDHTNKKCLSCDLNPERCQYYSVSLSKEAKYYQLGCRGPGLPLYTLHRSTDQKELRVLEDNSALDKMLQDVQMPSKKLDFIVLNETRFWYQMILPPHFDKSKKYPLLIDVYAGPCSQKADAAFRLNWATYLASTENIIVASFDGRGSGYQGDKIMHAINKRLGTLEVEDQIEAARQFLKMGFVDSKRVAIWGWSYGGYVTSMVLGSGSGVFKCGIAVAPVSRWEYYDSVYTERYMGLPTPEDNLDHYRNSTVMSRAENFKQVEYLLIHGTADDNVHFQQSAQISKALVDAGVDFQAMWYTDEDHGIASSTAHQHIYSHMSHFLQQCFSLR
Dipeptidyl peptidase 4, sequence (P27487 whole entry): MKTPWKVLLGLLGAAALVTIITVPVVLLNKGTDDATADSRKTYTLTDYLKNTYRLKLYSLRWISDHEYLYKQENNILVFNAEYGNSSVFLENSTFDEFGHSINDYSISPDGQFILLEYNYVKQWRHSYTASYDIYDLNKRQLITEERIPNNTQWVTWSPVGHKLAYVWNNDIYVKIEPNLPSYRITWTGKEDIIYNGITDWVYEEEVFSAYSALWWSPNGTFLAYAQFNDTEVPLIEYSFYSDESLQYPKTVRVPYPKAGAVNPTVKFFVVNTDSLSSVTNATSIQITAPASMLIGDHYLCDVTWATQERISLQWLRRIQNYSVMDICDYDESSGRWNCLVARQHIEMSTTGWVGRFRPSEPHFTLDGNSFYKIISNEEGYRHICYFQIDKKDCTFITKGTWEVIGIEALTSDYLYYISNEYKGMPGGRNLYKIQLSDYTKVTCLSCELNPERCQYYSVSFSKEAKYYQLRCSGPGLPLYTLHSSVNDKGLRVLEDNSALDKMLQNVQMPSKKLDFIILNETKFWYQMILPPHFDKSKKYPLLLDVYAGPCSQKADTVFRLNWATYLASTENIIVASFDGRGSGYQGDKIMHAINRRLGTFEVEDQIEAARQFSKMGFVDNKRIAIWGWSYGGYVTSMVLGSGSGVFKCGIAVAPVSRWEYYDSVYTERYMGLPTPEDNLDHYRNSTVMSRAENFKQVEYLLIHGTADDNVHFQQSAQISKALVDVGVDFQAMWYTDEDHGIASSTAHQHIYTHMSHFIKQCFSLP

Row | inhibition [1] | inhibition [2] | Compound | other results
1 | 17% | 8% | N#C[C@@H]1C[C@@H]2C[C@@H]2N1C(=O)[C@@H](N)C1(CO)CCCCC1 | –
2 | 36% | 17% | N#C[C@@H]1C[C@@H]2C[C@@H]2N1C(=O)[C@@H](N)C1(CO)CCC1 | –
3 | 69% | 56% | N#C[C@@H]1C[C@@H]2C[C@@H]2N1C(=O)[C@@H](N)C1(CO)CCCC1 | ED50 [4]: 5 µmol/kg; ED50 [6]: 3.2 µmol/kg; ED50 [7]: 0.4 µmol/kg; bioavailability [8]: 59%; ED50 ([9]; in the assay text read “fasted normal Sprague-Dawley rat” for “prediabetic rat model”): 11 µmol/kg
4 | 71% | 64% | C=CC1([C@H](N)C(=O)N2[C@H](C#N)C[C@@H]3C[C@@H]32)CCCC1 | Ki (Dipeptidyl peptidase 4): 0.0039 µM; bioavailability [8]: 5.3%
5 | 40% | 44% | CCC1([C@H](N)C(=O)N2[C@H](C#N)C[C@@H]3C[C@@H]32)CCCC1 | –
6 | 76% | 60% | C=CC1([C@H](N)C(=O)N2[C@H](C#N)C[C@@H]3C[C@@H]32)CCCCC1 | –

More lines, now with the values behind:

Row | Compound | inhibition [1] | inhibition [2] | other results
7 | C=CC1([C@H](N)C(=O)N2[C@H](C#N)C[C@@H]3C[C@@H]32)CCC1 | 42% | 32% | –
8 | N#C[C@@H]1C[C@@H]2C[C@@H]2N1C(=O)[C@@H](N)C12CC3CC(O)(CC(O)(C3)C1)C2 | 62% | – | inhibition [3]: 57%
9 | N#C[C@@H]1C[C@@H]2C[C@@H]2N1C(=O)[C@@H](N)C12CC3CC(CC(F)(C3)C1)C2 | 80% | – | inhibition [3]: 61%
10 | N#C[C@@H]1C[C@@H]2C[C@@H]2N1C(=O)[C@@H](N)C12CC3CC(CC(O)(C3)C1)C2 [SAXAGLIPTIN ANHYDROUS] | 87% | – | ED50 [4]: 0.3 µmol/kg; inhibition [3]: 87%; half-life [5]: 2.1 h; ED50 [6]: 0.2 µmol/kg; ED50 [7]: 0.12 µmol/kg; bioavailability [8]: 75%; ED50 ([9]; in the assay text read “fasted normal Sprague-Dawley rat model” for “prediabetic rat model”): 0.5 µmol/kg
11 | CCC(C)(C)[C@H](N)C(=O)N1[C@H](C#N)C[C@@H]2C[C@@H]21 | 0% | 0% | –
12 | C=CC(CC)(CC)[C@H](N)C(=O)N1[C@H](C#N)C[C@@H]2C[C@@H]21 | 39% | 20% | –
13 | C=CC1([C@H](N)C(=O)N2[C@H](C#N)C[C@@H]3C[C@@H]32)CCCCCC1 | 77% | 66% | –
14 | C=CC(C)(C)[C@H](N)C(=O)N1[C@H](C#N)C[C@@H]2C[C@@H]21 | 13% | 10% | –
15 | N#C[C@@H]1C[C@@H]2C[C@@H]2N1C(=O)[C@@H](N)C12CC3CC(CC(C3)C1)C2 | 84% | – | inhibition [3]: 83%; IC50 (Cytochrome P450 3A4): 20 µM; bioavailability [8]: 2%
